The values that follow come from ChEMBL document CHEMBL1145857, “Toward tissue-selective pancreatic B-cells KATP channel openers belonging to 3-alkylamino-7-halo-4H-1,2,4-benzothiadiazine 1,1-dioxides” (J Med Chem, 2003).

For series [1], the species on record is Rattus norvegicus. Briefly: Concentration required to inhibit insulin release in rat. Type of series: functional.
The species named for series [2] is Rattus norvegicus. In words: Effective dose required for relaxation of the 30 mM KCl-induced contraction of rat aortic rings. Type of series: functional. Particulars: Aorta, read-out: ED50 (the source's name). Put shortly: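 Endothelium-denuded transverse aortic rings (3–4 mm) from fed Wistar rats (180–220 g); isometric tension by force transducer. After 60 min equilibration, contracted with 30 mM KCl; once stable, drug added cumulatively to maximal relaxation or 0.3 mM. Relaxation as % of KCl contraction; ED50 (50% inhibition of KCl plateau) from dose–response curves; mean ± SEM (n).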

The species entered for series [3] is Rattus norvegicus. In words: Percent inhibition of residual insulin release from rat pancreatic islets in the presence of 16.7 mM glucose at 1 uM concentration. In kind it is functional. Put shortly:
(§1)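 Islets isolated by collagenase from fed Wistar rats (180–220 g); groups of 10 islets preincubated 30 min at 37 °C in bicarbonate salt medium with 2.8 mM glucose and 0.5% dialyzed albumin under O2/CO2 95:5, then incubated 90 min at 37 °C with 16.7 mM glucose plus drug. Insulin measured by radioimmunoassay against rat insulin standard; residual release as % of drug-free 16.7 mM glucose control; IC50 estimated.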

Series [4] is filed under the species Rattus norvegicus. Briefly: Percent inhibition of residual insulin release from rat pancreatic islets in the presence of 16.7 mM glucose at 10 uM concentration. Type of series: functional. Put shortly: as §1
The species named for series [5] is Rattus norvegicus. In words: Percent inhibition of residual insulin release from rat pancreatic islets in the presence of 16.7 mM glucose at 50 uM concentration. In kind it is functional. Put shortly:
as §1

The species entered for series [6] is Rattus norvegicus. Briefly: Estimated selectivity ratio of ED50 and IC50 in rat was calculated. Type of series: functional.
Series [7] can be described thus: pKa value determined at 20 °C.
The species entered for series [8] is Rattus norvegicus. In words: Percent inhibition of residual insulin release from rat pancreatic islets in the presence of 16.7mM glucose at 0.1 uM concentration. In kind it is functional. Put shortly:
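Islets isolated by collagenase from fed Wistar rats (180–220 g). Groups of 10 islets preincubated 30 min at 37 °C in bicarbonate salt medium with 2.8 mM glucose, 0.5% dialyzed albumin, gassed O2/CO2 95:5. Then incubated 90 min at 37 °C with 16.7 mM glucose plus drug. Insulin measured by radioimmunoassay against rat insulin; expressed as % of drug-free 16.7 mM glucose control; mean ± SEM (n).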

For orientation: IC50 means the concentration that inhibits the measured activity by half. High values mean lower potency, low ones higher potency. As to `O=S1(=O)NC(NC2CCC2)=Nc2ccc(F)cc21`, the IC50 in the series filed under Rattus norvegicus [1] was found to be 1.3 µM. The EC50 in the series filed under Rattus norvegicus [2] came out at 71.8 µM. Also, the RIS in the series filed under Rattus norvegicus [3] was 58.2%; in the series listed under Rattus norvegicus [4] it was 7.8%; in the series filed under Rattus norvegicus [5] it was 5.9%. Also, the Selectivity in the series filed under Rattus norvegicus [6] was 55.
As a reminder, the pKa is the negative logarithm of the acid dissociation constant. In the case of `CC(C)NC1=NS(=O)(=O)c2cc(Cl)ccc2N1`, the EC50 in the series listed under Rattus norvegicus [2] came to 36.3 µM. The values for the RIS in the series filed under Rattus norvegicus [4] and in the series filed under Rattus norvegicus [5] were 4.9% and 5.7%, respectively. Besides, the Selectivity in the series filed under Rattus norvegicus [6] is 52. Also, the pKa in series [7] came to 9.51.
Take `CC(C)NC1=NS(=O)(=O)c2cc(I)ccc2N1`: the IC50 in the series listed under Rattus norvegicus [1] was 2.1 µM. Besides, in the series filed under Rattus norvegicus [2], the EC50 came out at 7.7 µM. Besides, the RIS amounted to 99.2% in the series filed under Rattus norvegicus [8], 74.8% in the series filed under Rattus norvegicus [3], 9.6% in the series filed under Rattus norvegicus [4] and 5.6% in the series filed under Rattus norvegicus [5]. Also, the Selectivity in the series filed under Rattus norvegicus [6] was 3.7. The compound further gave a pKa in series [7] of 9.28.
`CNC1=NS(=O)(=O)c2cc(Cl)ccc2N1` gave an IC50 in the series filed under Rattus norvegicus [1] of 1.1 µM. The EC50 in the series filed under Rattus norvegicus [2] is 142 µM. The RIS in the series listed under Rattus norvegicus [3] was determined as 55.1%; in the series listed under Rattus norvegicus [4], 4.4%; in the series listed under Rattus norvegicus [5], 2.4%. The Selectivity in the series filed under Rattus norvegicus [6] was 129.
Turning to `CC(C)NC1=NS(=O)(=O)c2cc(F)ccc2N1`, in the series listed under Rattus norvegicus [1], the midpoint of inhibition, the IC50, lay at 0.8 µM. Also, the RIS in the series listed under Rattus norvegicus [4] was 3.7%; in the series filed under Rattus norvegicus [5], 3.3%. Further, the Selectivity in the series listed under Rattus norvegicus [6] is on record as 54. The same compound had a pKa in series [7] of 9.63.
With `CC(C)NC1=NS(=O)(=O)c2cc(Br)ccc2N1`, the IC50 in the series filed under Rattus norvegicus [1] was 0.5 µM. Also, the values for the RIS in the series filed under Rattus norvegicus [8], in the series filed under Rattus norvegicus [4] and in the series listed under Rattus norvegicus [5] were 91%, 8.1% and 6.7%, respectively. Further, in the series listed under Rattus norvegicus [6], the Selectivity is listed as 9.6. The pKa in series [7] is 9.41.
